ChEMBL document CHEMBL4033714, “Discovery of BI 135585, an in vivo efficacious oxazinanone-based 11β hydroxysteroid dehydrogenase type 1 inhibitor” (Bioorg Med Chem, 2017)
≈ marks a conversion by molar mass, not a printed value.

Columns and labels:
[1] = Mean residence time in po dosed cynomolgus monkey; assay type: ADME, organism-based, Macaca fascicularis; conditions: in vivo
[2] = Protein binding in human plasma; assay type: ADME, cell-free; conditions: read-out: PPB (converted)
[3] = biological target: T1, Nuclear receptor subfamily 1 group I member 2 (Homo sapiens, UniProt O75469); assay: Inhibition of PXR (unknown origin); assay type: ADME
T1 sequence (O75469 whole entry): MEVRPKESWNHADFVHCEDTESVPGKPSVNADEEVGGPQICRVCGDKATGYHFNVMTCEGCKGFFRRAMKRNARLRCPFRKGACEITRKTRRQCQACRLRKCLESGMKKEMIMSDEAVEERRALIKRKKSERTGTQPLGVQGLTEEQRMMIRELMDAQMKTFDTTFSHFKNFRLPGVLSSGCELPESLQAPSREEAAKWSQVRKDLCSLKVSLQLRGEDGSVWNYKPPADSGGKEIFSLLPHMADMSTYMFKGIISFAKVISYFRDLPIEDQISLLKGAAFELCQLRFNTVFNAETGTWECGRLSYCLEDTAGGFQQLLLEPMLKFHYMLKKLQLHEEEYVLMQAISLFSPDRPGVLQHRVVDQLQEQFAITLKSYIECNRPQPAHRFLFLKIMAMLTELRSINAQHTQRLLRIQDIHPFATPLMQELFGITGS

[4] = biological target: CYP2C9 (Homo sapiens, UniProt P11712); assay: Inhibition of CYP2C9 (unknown origin); assay type: ADME
[5] = biological target: T2, 17-beta-hydroxysteroid dehydrogenase type 1 (Homo sapiens, UniProt P14061); assay: Inhibition of 17beta-HSD1 (unknown origin)
T2 sequence (P14061 whole entry): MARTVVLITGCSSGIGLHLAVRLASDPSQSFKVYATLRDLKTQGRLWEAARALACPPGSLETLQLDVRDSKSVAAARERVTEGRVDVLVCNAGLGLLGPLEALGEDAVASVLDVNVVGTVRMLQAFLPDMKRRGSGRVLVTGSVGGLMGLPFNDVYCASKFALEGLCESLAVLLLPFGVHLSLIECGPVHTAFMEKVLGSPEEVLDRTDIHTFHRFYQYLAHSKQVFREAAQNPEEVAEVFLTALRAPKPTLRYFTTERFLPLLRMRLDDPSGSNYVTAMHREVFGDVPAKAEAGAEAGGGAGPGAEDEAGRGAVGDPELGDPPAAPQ

[6] = biological target: Cytochrome P450 2D6 (Homo sapiens, UniProt P10635); assay: Inhibition of CYP2D6 (unknown origin); assay type: ADME
[7] = test system: Cynomolgus monkey; assay: In-vivo inhibition of 11beta-HSD1 in cynomolgus monkey perirenal adipose tissue assessed as reduction in cortisol level at 3 mg/kg, po using [2H]-cortisone as substrate after 22 hrs by HPLC analysis relative to control; assay type: functional; conditions: Macaca fascicularis
Procedure, shortened: (§1)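 Cynomolgus monkeys were dosed orally. Perirenal and abdominal subcutaneous adipose tissue was then taken, and cortisone-to-cortisol conversion was measured ex vivo. Reduction in cortisol is expressed relative to vehicle-treated animals.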

[8] = test system: Cynomolgus monkey; assay: In-vivo inhibition of 11beta-HSD1 in cynomolgus monkey abdominal subcutaneous adipose tissue assessed as reduction in cortisol level at 3 mg/kg, po using [2H]-cortisone as substrate after 22 hrs by HPLC analysis relative to control; assay type: functional; conditions: Macaca fascicularis; procedure, shortened: as §1
[9] = test system: Cynomolgus monkey; assay: In-vivo inhibition of 11beta-HSD1 in cynomolgus monkey abdominal subcutaneous adipose tissue assessed as reduction in cortisol level at 1 mg/kg, po using [2H]-cortisone as substrate after 22 hrs by HPLC analysis relative to control; assay type: functional; conditions: Macaca fascicularis; procedure, shortened: as §1
[10] = test system: Cynomolgus monkey; assay: In-vivo inhibition of 11beta-HSD1 in cynomolgus monkey perirenal adipose tissue assessed as reduction in cortisol level at 1 mg/kg, po using [2H]-cortisone as substrate after 22 hrs by HPLC analysis relative to control; assay type: functional; conditions: Macaca fascicularis; procedure, shortened: as §1
[11] = biological target: Voltage-gated inwardly rectifying potassium channel KCNH2 (Homo sapiens, UniProt Q12809); assay: Inhibition of human ERG
[12] = Volume of distribution at steady state in iv dosed cynomolgus monkey; assay type: ADME, organism-based, Macaca fascicularis; conditions: in vivo, read-out: Vdss
[13] = Half life in rat liver microsomes; assay type: ADME, microsome
[14] = Clearance in iv dosed cynomolgus monkey; assay type: ADME, organism-based, Macaca fascicularis; conditions: in vivo
[15] = Mean residence time in iv dosed cynomolgus monkey; assay type: ADME, organism-based, Macaca fascicularis; conditions: in vivo
[16] = biological target: T3, 11-beta-hydroxysteroid dehydrogenase type 2 (Homo sapiens, UniProt P80365); assay: Inhibition of 11beta-HSD2 (unknown origin)
T3 sequence (P80365 whole entry): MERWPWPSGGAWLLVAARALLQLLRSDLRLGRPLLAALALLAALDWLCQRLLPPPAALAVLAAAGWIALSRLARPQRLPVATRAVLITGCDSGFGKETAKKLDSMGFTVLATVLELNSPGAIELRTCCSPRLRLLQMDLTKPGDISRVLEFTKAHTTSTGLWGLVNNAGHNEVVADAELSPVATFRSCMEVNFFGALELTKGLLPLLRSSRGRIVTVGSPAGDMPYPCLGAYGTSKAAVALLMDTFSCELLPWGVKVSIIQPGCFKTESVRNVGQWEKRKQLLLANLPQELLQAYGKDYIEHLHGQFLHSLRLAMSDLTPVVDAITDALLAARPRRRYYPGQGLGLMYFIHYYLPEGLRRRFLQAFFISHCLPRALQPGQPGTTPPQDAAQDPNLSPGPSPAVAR

[17] = Half life in human liver microsomes; assay type: ADME, microsome
[18] = Half life in cynomolgus monkey liver microsomes; assay type: ADME, Macaca fascicularis, microsome
[19] = test system: Cynomolgus monkey; assay: Dose normalized AUC in iv dosed cynomolgus monkey; assay type: ADME, organism-based, Macaca fascicularis; conditions: in vivo
[20] = biological target: T4, 3 beta-hydroxysteroid dehydrogenase/Delta 5-->4-isomerase type 2 (Homo sapiens, UniProt P26439); assay: Inhibition of 3beta-HSD2 (unknown origin)
T4 sequence (P26439 whole entry): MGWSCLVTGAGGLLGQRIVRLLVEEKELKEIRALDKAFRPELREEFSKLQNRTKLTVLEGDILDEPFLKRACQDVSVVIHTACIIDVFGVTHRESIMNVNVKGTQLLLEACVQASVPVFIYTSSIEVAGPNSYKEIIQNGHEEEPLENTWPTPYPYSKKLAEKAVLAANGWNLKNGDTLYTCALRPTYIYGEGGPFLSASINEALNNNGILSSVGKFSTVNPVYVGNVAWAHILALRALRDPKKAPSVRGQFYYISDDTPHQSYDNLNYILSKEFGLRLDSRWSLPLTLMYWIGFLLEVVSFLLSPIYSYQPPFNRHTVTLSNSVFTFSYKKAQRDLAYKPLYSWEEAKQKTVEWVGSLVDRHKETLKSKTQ

[21] = biological target: CYP3A4 (Homo sapiens, UniProt P08684); assay: Inhibition of recombinant CYP3A4 (unknown origin); assay type: ADME; conditions: recombinant CYP3A4
[22] = biological target: hERG (Homo sapiens, UniProt Q12809); assay: Inhibition of human ERG at 10 uM by patch clamp assay relative to control
[23] = Aqueous solubility of the compound; assay type: physicochemical; conditions: aqueous medium; read-out: solubility
Procedure, shortened: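 Solubility measured in water, with each compound tested as amorphous material.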

[24] = Oral bioavailability in cynomolgus monkey; assay type: ADME, organism-based, Macaca fascicularis; conditions: in vivo
[25] = Partition coefficient, log P of the compound; assay type: physicochemical; conditions: octanol/water

Sequence of Cytochrome P450 2D6 (P10635 whole entry): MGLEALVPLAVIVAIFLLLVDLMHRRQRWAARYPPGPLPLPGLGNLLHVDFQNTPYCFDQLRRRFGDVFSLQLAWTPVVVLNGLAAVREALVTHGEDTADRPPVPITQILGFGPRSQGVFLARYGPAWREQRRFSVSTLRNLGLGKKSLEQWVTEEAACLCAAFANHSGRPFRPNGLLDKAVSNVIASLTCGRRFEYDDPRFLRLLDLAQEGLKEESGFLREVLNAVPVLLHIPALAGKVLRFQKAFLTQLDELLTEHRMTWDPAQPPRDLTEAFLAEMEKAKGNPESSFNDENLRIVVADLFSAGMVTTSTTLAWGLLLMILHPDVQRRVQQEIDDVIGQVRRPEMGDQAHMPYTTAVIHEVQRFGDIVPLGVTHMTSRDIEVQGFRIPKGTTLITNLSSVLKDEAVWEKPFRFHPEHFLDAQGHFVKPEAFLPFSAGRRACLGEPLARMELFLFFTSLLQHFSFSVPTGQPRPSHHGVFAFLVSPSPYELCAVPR
Sequence of hERG (Q12809 whole entry): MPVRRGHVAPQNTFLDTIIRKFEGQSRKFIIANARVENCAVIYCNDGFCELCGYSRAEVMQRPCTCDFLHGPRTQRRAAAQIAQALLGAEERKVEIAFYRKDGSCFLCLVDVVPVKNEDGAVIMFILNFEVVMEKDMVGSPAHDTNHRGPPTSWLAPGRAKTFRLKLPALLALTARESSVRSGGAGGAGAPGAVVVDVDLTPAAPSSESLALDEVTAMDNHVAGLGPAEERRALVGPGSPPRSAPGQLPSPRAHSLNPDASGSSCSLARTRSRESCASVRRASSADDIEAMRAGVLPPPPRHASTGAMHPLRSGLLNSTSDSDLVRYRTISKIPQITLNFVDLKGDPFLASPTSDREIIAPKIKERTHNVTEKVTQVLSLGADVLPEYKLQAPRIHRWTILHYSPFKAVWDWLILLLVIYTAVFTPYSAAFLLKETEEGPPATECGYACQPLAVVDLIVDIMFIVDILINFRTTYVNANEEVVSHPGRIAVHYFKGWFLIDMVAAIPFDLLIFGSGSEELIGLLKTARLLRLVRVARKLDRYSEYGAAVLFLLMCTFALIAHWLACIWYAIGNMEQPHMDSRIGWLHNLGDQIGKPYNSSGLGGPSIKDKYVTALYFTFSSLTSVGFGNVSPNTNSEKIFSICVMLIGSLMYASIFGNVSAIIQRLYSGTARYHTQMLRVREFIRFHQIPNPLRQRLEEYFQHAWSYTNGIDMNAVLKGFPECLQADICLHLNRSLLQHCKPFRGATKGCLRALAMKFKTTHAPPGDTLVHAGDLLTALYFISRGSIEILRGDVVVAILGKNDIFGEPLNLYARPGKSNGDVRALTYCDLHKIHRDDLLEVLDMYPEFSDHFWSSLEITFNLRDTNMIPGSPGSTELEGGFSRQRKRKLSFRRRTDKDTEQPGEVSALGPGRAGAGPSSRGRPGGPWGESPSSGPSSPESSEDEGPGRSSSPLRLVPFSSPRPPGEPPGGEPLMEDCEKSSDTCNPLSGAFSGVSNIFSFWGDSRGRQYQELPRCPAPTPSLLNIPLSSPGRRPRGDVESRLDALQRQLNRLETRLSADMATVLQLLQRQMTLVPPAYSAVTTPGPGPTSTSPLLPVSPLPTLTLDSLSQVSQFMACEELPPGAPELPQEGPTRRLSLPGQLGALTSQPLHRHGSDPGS
Sequence of Voltage-gated inwardly rectifying potassium channel KCNH2 (Q12809 whole entry): as above
Sequence of CYP2C9 (P11712 whole entry): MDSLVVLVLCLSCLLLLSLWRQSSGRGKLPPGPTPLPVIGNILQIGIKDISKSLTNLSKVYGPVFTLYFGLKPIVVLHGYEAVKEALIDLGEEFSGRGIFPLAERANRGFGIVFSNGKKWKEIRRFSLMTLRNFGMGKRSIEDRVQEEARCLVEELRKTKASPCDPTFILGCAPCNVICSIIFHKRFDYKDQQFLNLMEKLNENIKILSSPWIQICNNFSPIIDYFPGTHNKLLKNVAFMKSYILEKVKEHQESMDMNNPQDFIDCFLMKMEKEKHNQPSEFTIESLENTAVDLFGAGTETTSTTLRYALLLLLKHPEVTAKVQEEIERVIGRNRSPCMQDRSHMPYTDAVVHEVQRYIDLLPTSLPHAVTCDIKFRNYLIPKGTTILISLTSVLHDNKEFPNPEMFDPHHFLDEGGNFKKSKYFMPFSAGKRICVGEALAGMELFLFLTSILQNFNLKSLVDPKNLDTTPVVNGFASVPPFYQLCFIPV
Sequence of CYP3A4 (P08684 whole entry): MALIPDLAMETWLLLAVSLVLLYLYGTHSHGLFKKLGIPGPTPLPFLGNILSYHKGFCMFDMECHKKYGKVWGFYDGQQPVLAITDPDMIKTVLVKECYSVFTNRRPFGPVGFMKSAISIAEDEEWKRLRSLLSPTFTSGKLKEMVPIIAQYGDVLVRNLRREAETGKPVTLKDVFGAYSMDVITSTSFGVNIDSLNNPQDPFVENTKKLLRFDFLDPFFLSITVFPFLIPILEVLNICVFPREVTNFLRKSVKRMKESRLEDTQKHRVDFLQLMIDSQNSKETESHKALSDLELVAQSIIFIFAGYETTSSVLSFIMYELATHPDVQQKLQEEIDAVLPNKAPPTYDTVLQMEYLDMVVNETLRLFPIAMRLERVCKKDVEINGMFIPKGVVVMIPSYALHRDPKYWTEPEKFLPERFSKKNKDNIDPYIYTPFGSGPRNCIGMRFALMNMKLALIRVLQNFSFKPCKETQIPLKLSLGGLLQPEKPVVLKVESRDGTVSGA

C[C@@H](c1ccc(-c2ccn(C)c(=O)c2)cc1)N1CC[C@](CC(C)(C)O)(c2ccccc2)OC1=O
MRT [1]: 8.7 h | fraction unbound [2]: 0.084 | EC50 [3]: > 10 µM | IC50 [4]: > 50 µM | IC50 [5]: > 10 µM | IC50 [6]: > 50 µM | inhibition in vivo at 3 mg/kg [7]: 90% | inhibition in vivo at 3 mg/kg [8]: 95% | inhibition in vivo at 1 mg/kg [9]: 67% | inhibition in vivo at 1 mg/kg [10]: 67% | IC50 [11]: > 100 µM | Vd [12]: 2.5 L/kg | half-life [13]: > 1.5 h | clearance [14]: 0.45 L/h/kg | MRT [15]: 5.5 h | IC50 [16]: > 10 µM | half-life [17]: > 1.5 h | half-life [18]: > 1.5 h | AUC/dose [19]: 2500 nM·h | IC50 [20]: > 10 µM | IC50 [21]: > 50 µM | inhibition at 10 µM [22]: < 10% | solubility [23]: 0.22 mg/mL (≈ 478 µM) | bioavailability [24]: 54% | logP [25]: 2.6
